# From ChEMBL document CHEMBL1909500, “Synthesis and in vitro anticancer activity of 6,7-methylenedioxy (or 5-hydroxy-6-methoxy)-2-(substituted selenophenyl)quinolin-4-one analogs” (Eur J Med Chem, 2011)
# How the values were obtained:
# Format in all cases: functional
# HOP-62 = test: Anticancer activity against human HOP62 cells after 48 hrs by MTT assay; details: HOP-62, 48 h
# SK-MEL-28 = test: Anticancer activity against human SK-MEL-28 cells after 48 hrs by MTT assay; details: SK-MEL-28, 48 h
# HL-60 [1] = test: Cell cycle arrest in human HL60 assessed as cell accumulation in S phase at 1 uM after 24 hrs pretreated with pan-caspase inhibitor z-VAD-fmk for 3 hrs by propidium iodide staining-based flow cytometric analysis; set-up: scale not given: the % may be the effect or the level left
# How it was run: (§1)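 HL-60 cells were preincubated for 3 h with or without the pan-caspase inhibitor z-VAD-fmk, then co-exposed to compound at 1 μM for 24 h. Cells were washed in PBS and fixed overnight in ice-cold 70% ethanol at −20 °C. They were stained for 30 min in the dark with propidium iodide 4 μg/mL, 0.1 mg/ml RNase and 1% Triton X-100. DNA content was read on a FACScan flow cytometer.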
# 786-0 = test: Anticancer activity against human 786-0 cells after 48 hrs by MTT assay; details: 786-0, 48 h
# IGROV-1 = test: Anticancer activity against human IGROV1 cells after 48 hrs by MTT assay; details: IGROV-1, 48 h
# BT-549 = test: Anticancer activity against human BT549 cells after 48 hrs by MTT assay; details: BT-549, 48 h
# NCI-H226 = test: Anticancer activity against human NCI-H226 cells after 48 hrs by MTT assay; details: NCI-H226, 48 h
# U-251 = test: Anticancer activity against human U251 cells after 48 hrs by MTT assay; details: U-251, 48 h
# SF-268 = test: Anticancer activity against human SF268 cells after 48 hrs by MTT assay; details: SF-268, 48 h
# HL-60 [2] = test: Cell cycle arrest in human HL60 assessed as cell accumulation in G0/G1 phase at 1 uM after 24 hrs pretreated with pan-caspase inhibitor z-VAD-fmk for 3 hrs by propidium iodide staining-based flow cytometric analysis; set-up: scale not given: the % may be the effect or the level left; how it was run: as §1
# KM12 = test: Anticancer activity against human KM12 cells after 48 hrs by MTT assay; details: KM12, 48 h
# NCI/ADR-RES = test: Anticancer activity against human NCI/ADR-RES cells after 48 hrs by MTT assay
# [3] = read-out: pLC50 (the source's name) (converted)
compound,measurement,setting,value
Cc1ccc(-c2cc(=O)c3cc4c(cc3[nH]2)OCO4)[se]1,GI50,HOP-62,562 nM
same,CC50,HOP-62; [3],> 100000 nM
same,TGI,HOP-62; read-out: pTGI,> 100000 nM
same,GI50,SK-MEL-28,794 nM
same,CC50,SK-MEL-28; [3],> 100000 nM
same,TGI,SK-MEL-28; read-out: pTGI,> 100000 nM
same,Activity,HL-60 [1],36.2%
same,GI50,786-0,427 nM
same,CC50,786-0; [3],> 100000 nM
same,TGI,786-0; read-out: pTGI,> 100000 nM
same,GI50,IGROV-1,145 nM
same,CC50,IGROV-1; [3],> 100000 nM
same,TGI,IGROV-1; read-out: pTGI (converted),457 nM
same,GI50,BT-549,447 nM
same,CC50,BT-549; [3],> 100000 nM
same,TGI,BT-549; read-out: pTGI,> 100000 nM
same,GI50,NCI-H226,389 nM
same,CC50,NCI-H226; [3],> 100000 nM
same,TGI,NCI-H226; read-out: pTGI,> 100000 nM
same,GI50,U-251,339 nM
same,CC50,U-251; [3],> 100000 nM
same,TGI,U-251; read-out: pTGI,> 100000 nM
same,GI50,SF-268,513 nM
same,CC50,SF-268; [3],> 100000 nM
same,TGI,SF-268; read-out: pTGI,> 100000 nM
same,Activity,HL-60 [2],8.3%
same,GI50,KM12,263 nM
same,CC50,KM12; [3],> 100000 nM
same,TGI,KM12; read-out: pTGI,> 100000 nM
same,GI50,NCI/ADR-RES,316 nM
same,CC50,NCI/ADR-RES; [3],> 100000 nM
same,TGI,NCI/ADR-RES; read-out: pTGI,> 100000 nM
